Source: the M2OR odorant receptor database
Numbering of substitutions follows the chain as printed.

Columns and labels:
Conditions in all cases: stereoisomer not certain
[1] = system: T1, O14A2 I133V
T1 sequence (whole entry): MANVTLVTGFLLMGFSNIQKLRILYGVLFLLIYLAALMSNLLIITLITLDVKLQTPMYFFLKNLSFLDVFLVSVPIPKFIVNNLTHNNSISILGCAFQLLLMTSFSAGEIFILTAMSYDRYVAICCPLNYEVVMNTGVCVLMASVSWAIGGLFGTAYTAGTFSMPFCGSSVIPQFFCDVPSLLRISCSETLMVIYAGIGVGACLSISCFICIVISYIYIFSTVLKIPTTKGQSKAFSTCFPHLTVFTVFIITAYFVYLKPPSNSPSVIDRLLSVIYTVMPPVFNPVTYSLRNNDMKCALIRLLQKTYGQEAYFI
Procedure, shortened: (§1)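 Transient luciferase assays in mammalian cell lines were common, though methods varied by source. The values come from published papers and their supplementary material, with extra details from the original authors when needed. Responsive refers to a measured signal the original authors judged statistically different from baseline, and non-responsive (inactive) to the remainder.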

[2] = system: T2, O14CZ
T2 sequence (whole entry): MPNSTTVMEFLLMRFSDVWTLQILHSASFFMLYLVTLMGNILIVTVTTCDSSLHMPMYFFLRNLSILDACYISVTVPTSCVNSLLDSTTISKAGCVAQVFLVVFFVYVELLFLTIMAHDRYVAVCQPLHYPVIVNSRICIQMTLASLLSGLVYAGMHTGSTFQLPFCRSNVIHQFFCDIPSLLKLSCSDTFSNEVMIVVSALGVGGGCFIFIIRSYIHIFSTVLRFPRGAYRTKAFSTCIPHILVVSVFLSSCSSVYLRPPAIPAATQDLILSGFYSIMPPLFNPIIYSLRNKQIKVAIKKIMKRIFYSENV
Procedure, shortened: as §1

[3] = system: T3, O14I1 V36A D50N Y216C
T3 sequence (whole entry): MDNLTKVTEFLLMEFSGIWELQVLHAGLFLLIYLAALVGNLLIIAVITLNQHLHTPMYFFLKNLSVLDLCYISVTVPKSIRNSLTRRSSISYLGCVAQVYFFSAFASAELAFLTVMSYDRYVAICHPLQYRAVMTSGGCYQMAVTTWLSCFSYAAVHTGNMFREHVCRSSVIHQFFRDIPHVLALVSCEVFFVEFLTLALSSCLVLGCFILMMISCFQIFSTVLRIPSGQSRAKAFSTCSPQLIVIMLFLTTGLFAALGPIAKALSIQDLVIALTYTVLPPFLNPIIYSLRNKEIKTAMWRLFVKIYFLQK
Procedure, shortened: as §1

[4] = system: T4, O14J1 N3Y
T4 sequence (whole entry): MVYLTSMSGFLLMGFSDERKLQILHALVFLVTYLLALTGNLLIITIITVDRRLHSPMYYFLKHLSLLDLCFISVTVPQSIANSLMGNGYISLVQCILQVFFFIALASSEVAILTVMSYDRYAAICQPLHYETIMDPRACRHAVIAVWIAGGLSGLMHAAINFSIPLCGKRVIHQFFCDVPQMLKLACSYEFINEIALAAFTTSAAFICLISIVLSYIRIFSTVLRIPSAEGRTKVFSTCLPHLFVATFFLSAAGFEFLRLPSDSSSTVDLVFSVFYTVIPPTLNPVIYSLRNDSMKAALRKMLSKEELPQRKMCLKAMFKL
Procedure, shortened: as §1

[5] = system: T5, O14K1 D119Y
T5 sequence (whole entry): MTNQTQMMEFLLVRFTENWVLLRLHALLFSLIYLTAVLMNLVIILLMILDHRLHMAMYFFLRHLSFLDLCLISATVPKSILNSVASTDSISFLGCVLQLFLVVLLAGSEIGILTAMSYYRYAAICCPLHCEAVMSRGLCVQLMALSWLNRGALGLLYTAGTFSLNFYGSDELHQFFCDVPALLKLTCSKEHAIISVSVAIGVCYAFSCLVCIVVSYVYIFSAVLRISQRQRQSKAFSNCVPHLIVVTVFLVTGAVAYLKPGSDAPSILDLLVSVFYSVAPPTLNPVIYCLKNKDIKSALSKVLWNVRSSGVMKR
Procedure, shortened: as §1

[6] = system: T6, O2A25
T6 sequence (whole entry): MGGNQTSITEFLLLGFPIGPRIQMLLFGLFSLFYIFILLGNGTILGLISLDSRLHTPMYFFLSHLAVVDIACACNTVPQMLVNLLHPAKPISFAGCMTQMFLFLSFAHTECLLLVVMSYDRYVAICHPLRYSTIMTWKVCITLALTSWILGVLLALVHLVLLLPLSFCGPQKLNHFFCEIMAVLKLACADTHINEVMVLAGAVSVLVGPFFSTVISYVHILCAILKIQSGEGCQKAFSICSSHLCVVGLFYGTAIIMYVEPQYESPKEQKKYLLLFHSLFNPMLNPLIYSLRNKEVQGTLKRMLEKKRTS
Procedure, shortened: as §1

[7] = system: T7, O2AE1
T7 sequence (whole entry): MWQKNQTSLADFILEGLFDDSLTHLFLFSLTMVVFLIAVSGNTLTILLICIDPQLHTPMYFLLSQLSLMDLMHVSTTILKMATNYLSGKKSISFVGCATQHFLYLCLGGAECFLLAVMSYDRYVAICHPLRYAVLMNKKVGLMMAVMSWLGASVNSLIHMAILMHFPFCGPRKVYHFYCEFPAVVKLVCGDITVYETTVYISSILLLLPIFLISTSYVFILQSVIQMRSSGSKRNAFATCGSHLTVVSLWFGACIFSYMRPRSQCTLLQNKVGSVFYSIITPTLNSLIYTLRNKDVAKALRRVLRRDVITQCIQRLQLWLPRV
Procedure, shortened: as §1

[8] = system: T8, O2AJ1
T8 sequence (whole entry): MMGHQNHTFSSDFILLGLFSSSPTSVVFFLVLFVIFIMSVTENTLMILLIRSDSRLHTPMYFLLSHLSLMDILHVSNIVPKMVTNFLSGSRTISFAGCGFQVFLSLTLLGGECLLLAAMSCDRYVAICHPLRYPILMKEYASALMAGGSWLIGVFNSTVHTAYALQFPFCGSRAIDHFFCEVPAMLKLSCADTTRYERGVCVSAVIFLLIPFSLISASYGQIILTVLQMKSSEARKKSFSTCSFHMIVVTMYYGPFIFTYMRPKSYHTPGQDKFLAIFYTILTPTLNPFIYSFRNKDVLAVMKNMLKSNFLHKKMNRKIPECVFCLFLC
Procedure, shortened: as §1

[9] = system: T9, O2AK2 S99N
T9 sequence (whole entry): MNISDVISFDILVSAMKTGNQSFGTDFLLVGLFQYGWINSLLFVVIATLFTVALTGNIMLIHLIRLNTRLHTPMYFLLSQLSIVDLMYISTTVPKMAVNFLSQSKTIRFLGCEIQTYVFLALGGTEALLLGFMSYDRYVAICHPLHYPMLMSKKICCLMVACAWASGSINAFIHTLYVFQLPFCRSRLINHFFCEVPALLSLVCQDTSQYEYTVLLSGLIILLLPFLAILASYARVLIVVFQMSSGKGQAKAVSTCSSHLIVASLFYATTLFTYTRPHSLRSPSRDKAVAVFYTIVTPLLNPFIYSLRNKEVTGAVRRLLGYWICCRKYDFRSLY
Procedure, shortened: as §1

[10] = system: T10, O2T11
T10 sequence (whole entry): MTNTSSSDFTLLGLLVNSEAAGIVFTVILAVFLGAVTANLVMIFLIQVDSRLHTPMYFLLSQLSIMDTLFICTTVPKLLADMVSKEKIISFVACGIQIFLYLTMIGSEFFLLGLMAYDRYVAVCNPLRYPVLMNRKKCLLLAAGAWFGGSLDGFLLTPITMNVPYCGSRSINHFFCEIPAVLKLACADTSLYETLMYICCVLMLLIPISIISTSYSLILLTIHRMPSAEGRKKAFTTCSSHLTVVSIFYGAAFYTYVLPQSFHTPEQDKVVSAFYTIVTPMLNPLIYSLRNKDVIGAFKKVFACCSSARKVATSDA
Procedure, shortened: as §1

[11] = system: T11, O2T27 L36V V134D
T11 sequence (whole entry): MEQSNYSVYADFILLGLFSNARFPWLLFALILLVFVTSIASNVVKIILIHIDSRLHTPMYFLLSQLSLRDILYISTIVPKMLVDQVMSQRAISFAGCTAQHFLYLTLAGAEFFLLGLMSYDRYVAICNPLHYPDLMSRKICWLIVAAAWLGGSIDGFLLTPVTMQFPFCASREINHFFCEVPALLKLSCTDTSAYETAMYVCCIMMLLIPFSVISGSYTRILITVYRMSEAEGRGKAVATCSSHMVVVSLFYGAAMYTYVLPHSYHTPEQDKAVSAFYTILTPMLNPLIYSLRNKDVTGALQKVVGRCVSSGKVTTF
Procedure, shortened: as §1

[12] = system: T12, O2T29 Q24R
T12 sequence (whole entry): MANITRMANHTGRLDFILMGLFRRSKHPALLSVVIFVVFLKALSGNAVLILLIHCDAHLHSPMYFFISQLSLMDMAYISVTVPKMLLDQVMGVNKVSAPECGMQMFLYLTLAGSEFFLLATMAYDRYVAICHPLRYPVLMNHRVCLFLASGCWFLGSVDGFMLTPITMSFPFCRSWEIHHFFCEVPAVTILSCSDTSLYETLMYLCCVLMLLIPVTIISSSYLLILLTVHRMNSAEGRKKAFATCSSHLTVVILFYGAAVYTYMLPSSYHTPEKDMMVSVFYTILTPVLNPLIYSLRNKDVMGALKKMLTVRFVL
Procedure, shortened: as §1

[13] = system: T13, O2T33 A169V
T13 sequence (whole entry): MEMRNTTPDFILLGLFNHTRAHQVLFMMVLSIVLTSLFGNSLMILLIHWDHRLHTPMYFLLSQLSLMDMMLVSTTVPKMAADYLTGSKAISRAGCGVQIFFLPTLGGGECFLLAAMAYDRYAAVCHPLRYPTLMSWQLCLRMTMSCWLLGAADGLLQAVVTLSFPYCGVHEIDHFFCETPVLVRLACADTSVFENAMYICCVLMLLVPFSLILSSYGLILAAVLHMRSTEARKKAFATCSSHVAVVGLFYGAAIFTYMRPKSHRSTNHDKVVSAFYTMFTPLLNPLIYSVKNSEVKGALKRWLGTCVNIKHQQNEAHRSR
Procedure, shortened: as §1

[14] = system: T14, O2T33 G297E I309L
T14 sequence (whole entry): T13 sequence (whole entry) with V169A, G297E, I309L
Procedure, shortened: as §1

[15] = system: T15, O2T34 Q6P R267P
T15 sequence (whole entry): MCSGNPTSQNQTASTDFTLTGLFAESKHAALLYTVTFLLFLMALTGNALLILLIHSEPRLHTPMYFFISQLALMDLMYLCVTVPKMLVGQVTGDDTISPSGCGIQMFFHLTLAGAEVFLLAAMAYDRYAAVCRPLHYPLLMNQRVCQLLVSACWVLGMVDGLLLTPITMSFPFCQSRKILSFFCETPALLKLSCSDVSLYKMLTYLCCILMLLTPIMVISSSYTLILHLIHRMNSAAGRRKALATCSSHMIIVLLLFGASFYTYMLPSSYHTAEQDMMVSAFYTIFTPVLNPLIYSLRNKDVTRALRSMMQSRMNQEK
Procedure, shortened: as §1

[16] = system: T16, O2T34 R267P
T16 sequence (whole entry): T15 sequence (whole entry) with P6Q
Procedure, shortened: as §1

[17] = system: T17, O4A47
T17 sequence (whole entry): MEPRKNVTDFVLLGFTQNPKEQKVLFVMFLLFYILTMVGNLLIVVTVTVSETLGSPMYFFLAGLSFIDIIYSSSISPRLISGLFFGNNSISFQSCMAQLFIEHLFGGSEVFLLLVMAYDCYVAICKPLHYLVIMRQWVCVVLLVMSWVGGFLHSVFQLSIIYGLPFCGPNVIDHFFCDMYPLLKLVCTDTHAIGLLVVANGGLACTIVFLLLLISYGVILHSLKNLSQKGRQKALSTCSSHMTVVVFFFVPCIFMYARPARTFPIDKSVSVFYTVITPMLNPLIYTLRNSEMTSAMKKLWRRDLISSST
Procedure, shortened: as §1

[18] = system: O4C46 S240F C252Y K288R
Procedure, shortened: as §1

[19] = system: T18, O4F15 A272T
T18 sequence (whole entry): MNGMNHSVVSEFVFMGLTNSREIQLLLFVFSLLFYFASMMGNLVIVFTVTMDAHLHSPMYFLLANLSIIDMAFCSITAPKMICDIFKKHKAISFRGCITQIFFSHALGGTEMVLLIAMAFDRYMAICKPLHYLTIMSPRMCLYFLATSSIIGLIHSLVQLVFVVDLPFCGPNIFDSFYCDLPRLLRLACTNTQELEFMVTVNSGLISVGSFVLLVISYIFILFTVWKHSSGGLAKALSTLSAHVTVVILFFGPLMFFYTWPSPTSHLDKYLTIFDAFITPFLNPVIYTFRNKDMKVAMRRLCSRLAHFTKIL
Procedure, shortened: as §1

[20] = system: T19, O1440
T19 sequence (whole entry): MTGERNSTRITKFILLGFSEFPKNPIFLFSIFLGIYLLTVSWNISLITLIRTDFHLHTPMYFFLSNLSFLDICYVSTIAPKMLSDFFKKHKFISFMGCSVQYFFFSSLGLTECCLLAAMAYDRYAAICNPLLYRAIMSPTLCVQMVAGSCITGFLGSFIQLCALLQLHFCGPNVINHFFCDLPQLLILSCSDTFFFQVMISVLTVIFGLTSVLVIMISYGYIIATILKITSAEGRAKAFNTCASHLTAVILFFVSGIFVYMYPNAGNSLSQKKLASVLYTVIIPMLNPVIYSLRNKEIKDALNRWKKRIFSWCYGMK
Procedure, shortened: as §1

Measured: odorant receptor agonist call

Cc1cnc(C)c(C)n1
not listed: [20]
inactive: all other assays above

C1CCCCCCCCCCCCCC1
inactive: [20]

CC1CCCCCCCCCCCC(=O)C1 (centres undefined)
active: [20]

CC1CCCCCCCCCCCCC(=O)C1 (centres undefined)
active: [20]

O=C1C=CCCCCCCCCCCCCO1
active: [20]

CC1CC=CCCCCCCCCC(=O)C1 (centres undefined)
active: [20]

CC1C(C)(C)C2=C(C(=O)CCC2)C1(C)C (centres undefined)
active: [20]

CC1=NC(C)C(C)S1 (centres undefined)
not listed: [20]
inactive: all other assays above
